An excerpt weighted towards active compounds, which were near 4.9% of everything screened.
STAT3 blocker = IL-6 driven STAT3 reporter inhibitors, primary screen, U3A cells, luciferase, luminescence, MLSCN library; IL-6 STAT3-luciferase reporter; host cell line lacks STAT1; inhibition, % at 5.5 µM; hit rate 0.89% among 190,000; AID 862, 2007;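 active = inhibition above the mean inhibition across all screened compounds plus 3 SD, cut at about 44% in these data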;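 note: 0% = DMSO only wells and 100% = 100 µM nifuroxazide control wells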
APP 5'UTR act = activators of APP 5'UTR luciferase reporter, primary screen, SH-SY5Y cells. SH-SY5Y APP 5'UTR luciferase reporter, luminescence; zero percent = DMSO vehicle wells. activation, % at 2 µM. hit rate 1% among 190,000;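 active = activation above a set limit, based on mean plus 3 SD of controls, cut at about 140% in these data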
NF-kB neuron act = activators of NF-kB expression in neurons, primary screen, cell-based, HTS | human neuronal cells, NF-kB reporter expression; active compounds read high | fold change at 12.5 µM | hit rate 1.6% among 190,000 | AID 1239, 2008; in the data active = fold change above about 3.3
STAT1 activator = STAT1 signaling activators, primary screen, cell-based, HTS, luciferase reporter; AID 932, 2007; NIH 3T3 STAT1-luciferase reporter, IFN-gamma, luminescence; 100% = IFN-gamma alone, no compound; hit rate 2.6% among 200,000; activation (% of control), % at 5.5 µM;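 active = activation above the screen-wide mean activation plus 3 SD, cut at about 130% in these data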;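 note: raw ratio to IFN-gamma control signal so 100% means no change and 0% no light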
STAT1 blocker = STAT1 signaling inhibitors, primary screen, cell-based, HTS, luciferase reporter. AID 920, 2007. hit rate 0.35% among 200,000. inhibition, % at 5.5 µM. NIH 3T3 STAT1-luciferase reporter, IFN-gamma, luminescence;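 active = inhibition above a set limit, the mean inhibition across all tested compounds plus 3 SD, cut at about 34% in these data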;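 note: 0% = IFN-gamma with DMSO and 100% = IFN-gamma with 300 µM nifuroxazide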
STAT3 act = IL-6 driven STAT3 reporter potentiators, primary screen, U3A cells, luciferase, luminescence, MLSCN library. IL-6 STAT3-luciferase reporter; 100% = signal with IL-6 EC80 alone. activation (% of control), % at 5.6 µM. hit rate 0.91% among 190,000. AID 871, 2007;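 active = activation above the screen-wide mean of compound activation plus 3 SD, cut at about 130% in these data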;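 note: 0% = background luminescence of wells with medium and substrate only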
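Material: STAT1-lacking human U3A cells, STAT3 luciferase reporter | Benchmarks: IL-6-only wells as 100% reference | Probe or stimulus: IL-6 (33 ng/mL) | Timing: Compound 1 h, then IL-6 6 h at 37 °C | Detection: Luminescence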
Numbers without * were called inactive; . = no result shown.

SMILES	STAT3 blocker	APP 5'UTR act	NF-kB neuron act	STAT1 activator	STAT1 blocker	STAT3 act
CCCCCOC(=O)Nc1nnc(CCC)s1	2	-6	1.2	106	-7	101
COc1ccc(C)cc1NC(=O)C1CC(=O)OC12CCCCC2 (configuration not stated)	-2	4	1.2	99	2	102
CCCCC(=O)N/N=C/c1ccc(Sc2cccc3cccnc23)o1	-20	1	4.4*	92	8	114
Cc1ccccc1-c1noc(-c2ccc(O)cc2)n1	17	156*	7.7*	140*	-44	94
CNc1ccccc(-c2ccc3ccccc3n2)c1=O	-7	104	2.3	147*	-54	111
O=C(Nc1cccc2nsnc12)c1ccc2c(c1)OCCO2	3	73	1.9	132*	-35	100
C/C(=N\NC(=O)c1nn(C)c(C)c1Br)c1ccc(NC(=O)c2ccc(C)s2)cc1	5	120	1.3	133*	-38	99
CCn1c(CNc2cccc(C(F)(F)F)c2)n[nH]c1=S	9	0	1.2	106	-8	94
Cc1ccc2[nH]c(=O)cc(C(=O)OCC(=O)c3ccccc3)c2c1	-12	-8	1.1	102	-2	109
O=C(CCCC(=O)OCC(Cl)=C(Cl)Cl)Nc1ccccc1	-2	17	0.92	98	2	107
c1ccc(Sc2ncnc3c2oc2ccccc23)nc1	-1	68	2.3	132*	-35	103
COC(=O)c1cc(OC)c(OC)cc1NC(=O)CSc1ccccc1	9	17	0.75	88	14	97
CC(/C=N/N1CCN(c2ccccc2)CC1)=C\c1ccco1	13	80	3.6*	138*	-41	92
Cc1ccc2nc3sc(C(=O)Nc4ccc(N5CCOCC5)cc4)c(N)c3cc2c1	16	5	0.93	103	-4	89
CN(C(=O)Nc1cnc2ccccc2c1)c1ccccc1	-6	45	1.8	114	-15	108
COc1cc([N+](=O)[O-])ccc1N/C=C/C(=O)c1cccs1	73*	136*	4.3*	58	47*	44
c1ccc(CSc2ccc(-c3ccco3)nn2)cc1	19	110	3.9*	145*	-50	86
COC(=O)CSc1cc(C)nc2ccc(OC)cc12	12	-12	1.2	98	2	92
O=C(Nc1ccc(S(=O)(=O)Nc2ncccn2)cc1)c1ccc(S(=O)(=O)N2CCCC2)cc1	4	10	1	102	-3	104
O=C(CC(=O)c1cc(Cl)ccc1O)c1ccccc1	-4	58	2	131*	-34	108
Cc1nc(-c2ccccc2)sc1-c1ccn[nH]1	29	164*	1.2	122	-25	81
CC(C)=CC(=O)OCc1cc([N+](=O)[O-])cc2c1OCOC2	-22	43	0.91	138*	-46	123
O=C(Nc1nc2c(ccc3ccccc32)s1)c1cc([N+](=O)[O-])ccc1N1CCOCC1	-31	20	1.2	131*	-35	133*
Brc1ccccc1-n1nnc(-c2nccs2)n1	.	127	3.9*	133*	-34	.
CCCCCCC(=O)NNC(=O)c1c(O)c2ccccc2n(CCC)c1=O	6	7	0.92	97	3	99
COc1ccc2cc(C#N)c(SCC(=O)N3CCCC3)nc2c1	6	-1	1.6	100	-2	96
Cc1ccc(-c2ccc(C(=O)O)c(C)n2)cc1	-1	15	1.2	103	-3	100
CC1CN(S(=O)(=O)c2ccc(C(=O)Nc3nc(-c4cc5ccccc5o4)cs3)cc2)CC(C)O1 (configuration not stated)	0	-7	1.1	93	8	100
CC(=O)C1=C(NC(=O)c2ccc(F)cc2)CC2C1C2(C)C (configuration not stated)	15	10	1.2	94	6	91
Fc1ccc(Sc2cc(Cl)c(-c3ccccc3)nn2)cc1	-28	3	1	109	-10	122

Screens deposited in PubChem BioAssay by several laboratories.
